Assay [1] addresses Major prion protein (Mesocricetus auratus) (UniProt P04273). Description: Inhibition of Syrian hamster prion protein (109-149) aggregation assessed as changes in light scattering at 1 uM by spectrofluorimetric analysis relative to control. The procedure, abridged: (§1)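 Synthetic hamster PrP 109–149 peptide was solubilized in 50 mM MES pH 5.0 with 6 M urea and 10 mM SDS, where it stays unfolded. It was diluted at least 100-fold to 0.5 µM in 50 mM MES pH 5.0 containing increasing compound concentrations. Light scattering (450 nm excitation/emission) was followed over time. Maximum scattering was normalized to the no-compound control (100% aggregation) and to the peptide in 6 M urea (0%). Values are means of three independent measurements.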

For assay [2] the target is unchanged. Briefly: Reduction of thioflavin T binding to Syrian hamster prion protein (109-149) at 10 uM after 10 mins by fluorescence assay. The procedure, abridged:
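Peptide at 1.0 µM was incubated with compound at 10 µM in pH 5.0 buffer. After 10 min, thioflavin T was added to 20 µM final. Emission was recorded from 470–520 nm with excitation at 450 nm. The integrated spectral area was corrected for probe emission without peptide. Values are means of three experiments.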

For assay [3] the target is unchanged. Briefly: Inhibition of Syrian hamster prion protein (109-149) aggregation assessed as compound concentration required to inhibit 50% aggregation by spectrofluorimetric analysis. The procedure, abridged:
as §1

Assay [4] has the same target. Description: Inhibition of Syrian hamster prion protein (109-149) aggregation assessed as changes in light scattering at 0.2 uM by spectrofluorimetric analysis relative to control. Put shortly: as §1
Assay [5] has the same target. Briefly: Inhibition of Syrian hamster prion protein (109-149) aggregation assessed as changes in light scattering at 0.1 uM by spectrofluorimetric analysis relative to control. The procedure, abridged:
as §1

Calls of active or inactive are those of the source. The calls are words filed in the database; no cut-off is given here.

By inhibition is commonly meant the change of the read-out against control, counted positive when it falls.

Major prion protein (Mesocricetus auratus), sequence (P04273 whole entry): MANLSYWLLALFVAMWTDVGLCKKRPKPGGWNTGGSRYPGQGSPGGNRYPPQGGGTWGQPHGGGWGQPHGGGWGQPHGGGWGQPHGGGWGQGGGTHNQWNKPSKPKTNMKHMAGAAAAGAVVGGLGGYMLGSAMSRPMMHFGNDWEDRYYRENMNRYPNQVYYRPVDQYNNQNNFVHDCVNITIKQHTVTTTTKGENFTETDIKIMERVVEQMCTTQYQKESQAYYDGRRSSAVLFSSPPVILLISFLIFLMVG

As to `OCCNc1ccnc2cc(Cl)ccc12`, the inhibition in assay [1] amounted to 97%. Further, the outcome in assay [2] was Active. In assay [3], the C50 is over 1 µM.

For `Clc1ccc2c(NC3CCCC3)ccnc2c1`, the result in assay [2] was Active. Further, the C50 in assay [3] was over 1 µM.

Take `Nc1ccnc2cc(Cl)ccc12`: the inhibition in assay [1] turned out to be 8.4%; in assay [4], 50%; in assay [5], 50%. Moreover, in assay [2], the result was Active. Also, the C50 in assay [3] was 0.2 µM.

For `CN(C)CCNc1ccnc2cc(Cl)ccc12`, the inhibition in assay [1] turned out to be 82%. In addition, in assay [3], the C50 was over 1 µM.

Regarding `NCCNc1ccnc2cc(Cl)ccc12`, the inhibition was determined as 7.9% in assay [1], 50% in assay [4] and 50% in assay [5]. In addition, the result in assay [2] was Active. Moreover, the C50 in assay [3] amounted to 0.1 µM.

With `CCN(CC)CCNc1ccnc2cc(SC(F)(F)F)ccc12`, the inhibition in assay [1] was found to be 54%. Besides, the C50 in assay [3] is over 1 µM.

`CNc1ccnc2cc(Cl)ccc12`: the inhibition in assay [1] was 38.6%. For the same molecule, the result in assay [2] was Active. Besides, in assay [3], the C50 was over 0.9 µM.

These data come from ChEMBL document CHEMBL1287645, “Synthesis and anti-prion activity evaluation of aminoquinoline analogues” (Eur J Med Chem, 2010).
